{
  "source": "ChEMBL document CHEMBL1121727",
  "about": "“Synthesis and biological activity of certain derivatives of oxazinomycin and related oxadiazole nucleosides” (J Med Chem, 1981)",
  "key": {"[1]": {"system": "Human alphaherpesvirus 1", "test": "In vitro antiviral activity against herpes simplex virus/1(HSV/1) expressed as viral rating (VR); Inactive", "assay_type": "functional, organism-based", "in_short": "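Tested in vitro in KB cells infected with HSV type 1 at 1000 to 1 μg/mL. Plates were incubated 72 h at 37 °C, and inhibition of viral cytopathic effect was scored as a virus rating (VR). VR ≥ 0.5 was taken as moderate to definite activity. Ribavirin and acyclovir served as controls.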"}, "[2]": {"system": "L1210", "test": "Antitumor activity against L1210 cells; Inactive", "assay_type": "functional, cell-based", "details": "Mus musculus"}, "[3]": {"system": "P388", "test": "Antitumor activity against leukemia P388 cells; Inactive", "assay_type": "functional, cell-based", "details": "Mus musculus"}, "[4]": {"system": "Human alphaherpesvirus 1", "test": "In vitro antiviral activity against herpes simplex virus/1(HSV/1) expressed as viral rating (VR)", "assay_type": "functional", "in_short": "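Antiviral assay in KB cells against HSV type 1 over 1000 to 1 μg/mL. Inhibition of viral cytopathic effect was read after 72 h at 37 °C and scored as virus rating (VR). VR ≥ 0.5 was taken as moderate to definite activity. Ribavirin and acyclovir served as controls.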"}, "[5]": {"system": "HeLa", "test": "Antitumor activity against HeLa cells", "assay_type": "functional, cell-based", "details": "Homo sapiens"}, "[6]": {"system": "L1210", "test": "Antitumor activity against L1210 cells", "assay_type": "functional, cell-based", "details": "Mus musculus"}, "[7]": {"system": "L1210", "test": "Inhibition of RNA, DNA, and protein synthesis in L1210 cells at 8*10e-7 M."}},
  "note": "Calls of active or inactive are those of the source. The rule behind the calls is not given here.",
  "data": [
    {"smiles": "O=c1[nH]oc(=O)[nH]1", "values": [
      {"measurement": "VR", "setting": "[1]", "value": "inactive"},
      {"measurement": "Activity", "setting": "[2]", "value": "inactive"},
      {"measurement": "Activity", "setting": "[3]", "value": "inactive"}
    ]},
    {"smiles": "NC(=O)c1ncn([C@@H]2O[C@H](CO)[C@@H](O)[C@H]2O)n1", "note": "[RIBAVIRIN]", "values": [
      {"measurement": "VR", "setting": "[4]", "value": 1.2}
    ]},
    {"smiles": "Nc1nc2c(ncn2COCCO)c(=O)[nH]1", "note": "[ACYCLOVIR]", "values": [
      {"measurement": "VR", "setting": "[4]", "value": 1.4}
    ]},
    {"smiles": "C[C@H]1OC(c2coc(=O)[nH]c2=O)[C@H](O)[C@@H]1O", "note": "(some centres not stated)", "values": [
      {"measurement": "Activity", "setting": "[2]", "value": "inactive"},
      {"measurement": "Activity", "setting": "[3]", "value": "inactive"}
    ]},
    {"smiles": "O=c1[nH]c(=O)c([C@@H]2O[C@H](CO)[C@@H](O)[C@H]2O)co1", "values": [
      {"measurement": "IC50", "setting": "[5]", "value": 500, "unit": "nM"},
      {"measurement": "IC50", "setting": "[6]", "value": 300, "unit": "nM"},
      {"measurement": "Inhibition", "setting": "[7]", "value": 5, "unit": "%"}
    ]},
    {"smiles": "O=c1[nH]c(=O)n([C@H]2C[C@H](O)[C@@H](CO)O2)o1", "values": [
      {"measurement": "VR", "setting": "[1]", "value": "inactive"},
      {"measurement": "Activity", "setting": "[2]", "value": "inactive"},
      {"measurement": "Activity", "setting": "[3]", "value": "inactive"}
    ]},
    {"smiles": "O=c1[nH]c(=O)c([C@@H]2O[C@H](COP(=O)(O)O)[C@@H](O)[C@H]2O)co1", "values": [
      {"measurement": "Activity", "setting": "[2]", "value": "inactive"},
      {"measurement": "Activity", "setting": "[3]", "value": "inactive"}
    ]},
    {"smiles": "CC(=O)O[C@H]1C[C@H](c2coc(=O)[nH]c2=O)O[C@@H]1CO", "values": [
      {"measurement": "Activity", "setting": "[2]", "value": "inactive"},
      {"measurement": "Activity", "setting": "[3]", "value": "inactive"}
    ]},
    {"smiles": "O=c1[nH]c(=O)n(C2O[C@H](CO)[C@@H](O)[C@H]2O)o1", "note": "(some centres not stated)", "values": [
      {"measurement": "VR", "setting": "[4]", "value": 0.65},
      {"measurement": "Activity", "setting": "[2]", "value": "inactive"},
      {"measurement": "Activity", "setting": "[3]", "value": "inactive"}
    ]},
    {"smiles": "O=c1nc2c(co1)[C@@H]1O[C@H](CO)[C@@H](O)[C@@H]1O2", "values": [
      {"measurement": "Activity", "setting": "[2]", "value": "inactive"},
      {"measurement": "Activity", "setting": "[3]", "value": "inactive"}
    ]}
  ]
}
